In ChEMBL document CHEMBL2069215, “Synthesis and biological evaluation of novel triazoles and isoxazoles linked 2-phenyl benzothiazole as potential anticancer agents” (Bioorg Med Chem Lett, 2012):
The source made the active and inactive calls. No cut-off for these calls is given here.

Columns and labels:
A549 = assay: Cytotoxicity against human A549 cells after 24 hrs by MTT assay; type: functional, cell-based; conditions: A549, 24 h
Outline: (§1)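 A549 lung adenocarcinoma, Colo-205 colon and MCF-7 breast carcinoma cells were exposed to compounds at 1 to 64 µM for 24 h. Viability was read by MTT assay, and IC50 values were derived from it.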

MCF-10A = assay: Cytotoxicity against human MCF10A cells after 24 hrs by MTT assay; type: cell-based
MCF7 = assay: Cytotoxicity against human MCF7 cells after 24 hrs by MTT assay; type: functional, cell-based; conditions: MCF7, 24 h; outline: as §1
COLO 205 [1] = assay: Cytotoxicity against human COLO205 cells after 24 hrs by MTT assay; type: functional, cell-based; conditions: COLO 205, 24 h; outline: as §1
COLO 205 [2] = assay: Cell cycle arrest in human COLO205 cells assessed as accumulation at G1 phase at 8 uM after 24 hrs by FACS analysis (reference value: 71.02 +/- 1.00%); type: functional
Outline: (§2)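 Colo-205 human colon cancer cells were exposed to 8 or 16 µM for 24 h alongside untreated controls. They were then analysed by flow cytometry (FACS) for cell-cycle distribution as percent of cells in G0, G1, S and G2/M. The G0 population was taken as apoptotic cells.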

COLO 205 [3] = assay: Induction of apoptosis in human COLO205 cells assessed as accumulation at G0 phase at 16 uM after 24 hrs by FACS analysis (reference value: 2.28%); type: functional; outline: as §2
COLO 205 [4] = assay: Cell cycle arrest in human COLO205 cells assessed as accumulation at G2/M phase at 16 uM after 24 hrs by FACS analysis (reference value: 23.09 +/- 1.01%); type: functional; outline: as §2
COLO 205 [5] = assay: Induction of apoptosis in human COLO205 cells assessed as accumulation at G0 phase at 8 uM after 24 hrs by FACS analysis (reference value: 2.28%); type: functional; outline: as §2
COLO 205 [6] = assay: Cell cycle arrest in human COLO205 cells assessed as accumulation at G2/M phase at 8 uM after 24 hrs by FACS analysis (reference value: 23.09 +/- 1.01%); type: functional; outline: as §2
COLO 205 [7] = assay: Cell cycle arrest in human COLO205 cells assessed as accumulation at S phase at 8 uM after 24 hrs by FACS analysis (reference value: 3.56 +/- 0.40%); type: functional; outline: as §2
COLO 205 [8] = assay: Cell cycle arrest in human COLO205 cells assessed as accumulation at G1 phase at 16 uM after 24 hrs by FACS analysis (reference value: 71.02 +/- 1.00%); type: functional; outline: as §2
COLO 205 [9] = assay: Cell cycle arrest in human COLO205 cells assessed as accumulation at S phase at 16 uM after 24 hrs by FACS analysis (reference value: 3.56 +/- 0.40%); type: functional; outline: as §2
COLO 205 [10] = assay: Induction of apoptosis in human COLO205 cells assessed as increase in PARP expression at 8 uM after 24 hrs by Western blot analysis; type: functional, cell-based
Outline: (§3)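 Colo-205 cells were treated at 8 or 16 µM for 24 h and lysed. Western blots of the lysates were probed with antibodies to procaspase-8, procaspase-9, active caspase-3 and cleaved (active) PARP.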

COLO 205 [11] = assay: Induction of apoptosis in human COLO205 cells assessed as degradation of procaspase 8 at 8 uM after 24 hrs by Western blot analysis; type: functional, cell-based; outline: as §3
COLO 205 [12] = assay: Induction of apoptosis in human COLO205 cells assessed as degradation of procaspase 9 at 8 uM after 24 hrs by Western blot analysis; type: functional, cell-based; outline: as §3
COLO 205 [13] = assay: Induction of apoptosis in human COLO205 cells assessed as increase in caspase 3 expression at 8 uM after 24 hrs by Western blot analysis; type: functional, cell-based; outline: as §3

Row | SMILES | IC50 (A549) [µM] | IC50 (MCF-10A) [µM] | IC50 (MCF7) [µM] | IC50 (COLO 205 [1]) [µM] | Activity (COLO 205 [2]) [%] | Activity (COLO 205 [3]) [%] | Activity (COLO 205 [4]) [%] | Activity (COLO 205 [5]) [%] | Activity (COLO 205 [6]) [%] | Activity (COLO 205 [7]) [%] | Activity (COLO 205 [8]) [%] | Activity (COLO 205 [9]) [%] | Activity (COLO 205 [10]) | Activity (COLO 205 [11]) | Activity (COLO 205 [12]) | Activity (COLO 205 [13])
1 | Fc1ccc(-n2cc(COc3ccccc3-c3nc4ccccc4s3)nn2)cc1 | 23.3 | 33.3 | 26.2 | 18.9 | – | – | – | – | – | – | – | – | – | – | – | –
2 | Fc1ccc(-n2cc(COc3ccccc3-c3nc4ccccc4s3)nn2)cc1Cl | 16.3 | 26.3 | 27.3 | 14.4 | – | – | – | – | – | – | – | – | – | – | – | –
3 | FC(F)(F)C(F)(F)C(F)(F)C(F)(F)C(F)(F)C(F)(F)C(F)(F)C(F)(F)CCn1cc(COc2ccccc2-c2nc3ccccc3s2)nn1 | 13.1 | 33.1 | 19.2 | 12.2 | 72 | 34.45 | 15.18 | 3.3 | 20.22 | 4.43 | 46.57 | 3.79 | – | – | – | –
4 | FC(F)(F)c1cccc(-n2cc(COc3ccccc3-c3nc4ccccc4s3)nn2)c1 | 11.1 | 31.1 | 18.9 | 10.8 | 70.91 | 40.7 | 10.67 | 4.02 | 21.68 | 3.37 | 45.77 | 2.68 | Active | Active | Active | Active
5 | Clc1ccc(-c2cc(COc3ccccc3-c3nc4ccccc4s3)on2)cc1 | 18.8 | 38.8 | 23.8 | 16.4 | – | – | – | – | – | – | – | – | – | – | – | –
6 | Fc1ccccc1-c1cc(COc2ccccc2-c2nc3ccccc3s2)on1 | 22.5 | 42.5 | 23.9 | 18.3 | – | – | – | – | – | – | – | – | – | – | – | –
7 | FC(F)(F)Oc1ccc(-c2cc(COc3ccccc3-c3nc4ccccc4s3)on2)cc1 | 23.9 | 43.9 | 26.6 | 19.9 | – | – | – | – | – | – | – | – | – | – | – | –
8 | COc1cc(-c2cc(COc3ccccc3-c3nc4ccccc4s3)on2)cc(OC)c1OC | 22.9 | 42.9 | 25.6 | 17.5 | – | – | – | – | – | – | – | – | – | – | – | –
9 | FC(F)(F)C(F)(F)C(F)(F)C(F)(F)C(F)(F)C(F)(F)CCn1cc(COc2ccccc2-c2nc3ccccc3s2)nn1 | 15.1 | 35.1 | 19.8 | 14.2 | 73.66 | 11.91 | 22.3 | 2.72 | 20.53 | 3.09 | 61.36 | 4.42 | – | – | – | –
10 | Cc1ccc(-c2cc(COc3ccccc3-c3nc4ccccc4s3)on2)cc1 | 16.4 | 26.4 | 27.5 | 14.2 | – | – | – | – | – | – | – | – | – | – | – | –
11 | COc1ccc(-c2cc(COc3ccccc3-c3nc4ccccc4s3)on2)cc1 | 24.1 | 34.1 | 22.1 | 20.7 | – | – | – | – | – | – | – | – | – | – | – | –
12 | Brc1ccc(-c2cc(COc3ccccc3-c3nc4ccccc4s3)on2)cc1 | 19.2 | 29.2 | 20 | 16.4 | – | – | – | – | – | – | – | – | – | – | – | –
13 | COc1ccc(-c2nc3cc(F)ccc3s2)cc1OC | 15.9 | 25.2 | 20.2 | 13.9 | 70.04 | 27.17 | 15.6 | 4.15 | 22.5 | 3.21 | 52.82 | 4.31 | – | – | – | –
14 | c1ccc(-n2cc(COc3ccccc3-c3nc4ccccc4s3)nn2)cc1 | 16.4 | 36.4 | 26.2 | 16.6 | – | – | – | – | – | – | – | – | – | – | – | –
